Active and inactive are the calls of the source. No cut-off for these calls is given here.
Tests used:
[1] = tested on: U-87 MG; experiment: Anti-angiogenic activity in tumor of human U87MG cells xenografted in nude BALB/c mouse assessed as reduction in number of blood vessels at 50 mg/kg, ip administered for 14 days by hematoxylin and eosin-staining based light microscopy; type: functional, organism-based; settings: U-87MG ATCC
Summary of the method: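 U-87 MG flank xenografts (5 x 10⁵ cells) in male nude mice; ip treatment daily from about 50 mm³ for 14 days, with temozolomide at 50 mg/kg/day in the co-treatment arm. Vessel density counted on HE-stained 3 µm sections by hot-spot method, mean of four fields per tumor at x200, avoiding gross haemorrhage. One-way ANOVA/Dunnett.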

[2] = Toxicity in nude BALB/c mouse xenografted with human U87MG cells assessed as reduction in body weight at 50 mg/kg, […]; type: organism-based; design: scale not given: the % may be the effect or the level left; settings: in vivo, ip, 120 h
[3] = tested on: U-87 MG; experiment: Anti-angiogenic activity in tumor of human U87MG cells xenografted in nude BALB/c mouse assessed as reduction in CD31 staining at 50 mg/kg, ip administered for 14 days by immunohistochemistry; type: functional, organism-based; settings: U-87MG ATCC
Summary of the method: (§1)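 Male nude mice bearing subcutaneous right-flank xenografts of 5 x 10⁵ U-87 MG cells; dosing began at about 50 mm³ tumors, ip daily for 14 days. Tumors formalin-fixed, paraffin sections 3 µm; citrate pH 6 antigen retrieval at 95-98 °C; primary antibody overnight at 4 °C, HRP secondary, DAB. Positive area quantified by optical density at x200, 4 images per tumor; mean ± SEM, one-way ANOVA with Dunnett.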

[4] = tested on: U-87 MG; experiment: Induction of apoptosis in human U87MG cells xenografted in BALB/c nude mouse assessed as caspase-3 levels at 50 mg/kg, ip after 14 days by immunohistochemistry; type: functional, organism-based; settings: U-87MG ATCC
Summary of the method: (§2)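 Male BALB/c nude mice implanted subcutaneously with 5 x 10⁵ U-87 MG cells in the right flank. Treated IP at 50 mg/kg/day for 14 days, with saline controls, starting once tumors reached about 50 mm³. Tumors fixed in formaldehyde and cut at 3 µm. Citrate pH 6 antigen retrieval.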

[5] = tested on: U-87 MG; experiment: Antitumor activity against human U87MG cells xenografted in BALB/c nude mouse assessed as tumor growth inhibition 50 mg/kg/day, ip administered for 14 days; type: functional, organism-based; settings: U-87MG ATCC
Summary of the method: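 5 x 10⁵ U-87 MG cells implanted subcutaneously in right flank of male BALB/c nude mice; at about 50 mm³, randomized to saline or ip 50 mg/kg/day, with temozolomide 50 mg/kg/day in the combination arm, for 14 days. Relative tumor volume = volume on day / day 0; TGI on day 14 = [1 − RTV treated/RTV control] x 100. Two-way ANOVA with Bonferroni.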

[6] = tested on: U-87 MG; experiment: In-vivo inhibition of cell proliferation in human U87MG cells xenografted in BALB/c nude mouse at 50 mg/kg, ip after 14 days by Ki-67b-staining based assay; type: functional, organism-based; settings: U-87MG ATCC; summary of the method: as §2
[7] = tested on: U-87 MG; experiment: Anti-angiogenic activity in tumor of human U87MG cells xenografted in nude BALB/c mouse assessed as reduction in VEGF staining at 50 mg/kg, ip administered for 14 days by immunohistochemistry; type: functional, organism-based; settings: U-87MG ATCC; summary of the method: as §1
[8] = biological target: T1, Thymidine phosphorylase (Homo sapiens, UniProt P19971); experiment: Inhibition of recombinant human thymidine phosphorylase expressed in Escherichia coli Rosetta (DE3) cells using thymidine as substrate after 1 min by UV/visible spectrophotometry
T1 sequence (P19971 whole entry): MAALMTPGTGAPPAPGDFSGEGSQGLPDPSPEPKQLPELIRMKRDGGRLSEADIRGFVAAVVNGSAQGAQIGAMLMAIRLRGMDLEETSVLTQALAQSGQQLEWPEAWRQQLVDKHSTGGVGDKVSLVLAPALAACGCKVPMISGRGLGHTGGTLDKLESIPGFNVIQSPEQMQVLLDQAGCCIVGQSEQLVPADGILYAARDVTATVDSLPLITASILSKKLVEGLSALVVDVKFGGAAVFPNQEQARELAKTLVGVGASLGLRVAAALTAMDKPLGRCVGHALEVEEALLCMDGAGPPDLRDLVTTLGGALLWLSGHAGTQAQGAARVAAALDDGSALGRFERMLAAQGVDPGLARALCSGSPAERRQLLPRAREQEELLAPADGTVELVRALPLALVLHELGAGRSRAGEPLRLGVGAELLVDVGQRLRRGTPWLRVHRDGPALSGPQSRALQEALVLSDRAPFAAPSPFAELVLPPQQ

Structure (SMILES)	Activity [1]	Activity [2] [%]	Activity [3]	Activity [4]	TGI [5]	inhibition [6]	Activity [7]	IC50 [8] [µM]
Cn1nnc2c(C(N)=O)ncn2c1=O [TEMOZOLOMIDE]	inactive	< 20	inactive	inactive	Active	inactive	inactive	
O=c1[nH]c(CNCC(O)CO)c(Br)c(=O)[nH]1 (centres undefined)								> 100
CCCN(CCC)Cc1[nH]c(=O)[nH]c(=O)c1I								> 100

Reference: ChEMBL document CHEMBL4422632, “Design of Novel Inhibitors of Human Thymidine Phosphorylase: Synthesis, Enzyme Inhibition, in Vitro Toxicity, and Impact on Human Glioblastoma Cancer” (J Med Chem, 2019)
